Data: ChEMBL document CHEMBL1129433, “On the bioisosteric potential of diazines: diazine analogues of the combined thromboxane A2 receptor antagonist and synthetase inhibitor Ridogrel” (J Med Chem, 1996)

What was measured:
Homo sapiens [1] = species: Homo sapiens; test: In vitro inhibition of collagen-induced platelet aggregation in human platelet-rich plasma (PRP) at 273 uM; type: functional
Thromboxane-A synthase = target: T1, Thromboxane-A synthase (Homo sapiens, UniProt P24557); test: TXA2 synthetase inhibition measured by the inhibition of TXB2 formation by human gel-filtered platelets incubated with [14C]arachidonic acid
T1 sequence (P24557 whole entry): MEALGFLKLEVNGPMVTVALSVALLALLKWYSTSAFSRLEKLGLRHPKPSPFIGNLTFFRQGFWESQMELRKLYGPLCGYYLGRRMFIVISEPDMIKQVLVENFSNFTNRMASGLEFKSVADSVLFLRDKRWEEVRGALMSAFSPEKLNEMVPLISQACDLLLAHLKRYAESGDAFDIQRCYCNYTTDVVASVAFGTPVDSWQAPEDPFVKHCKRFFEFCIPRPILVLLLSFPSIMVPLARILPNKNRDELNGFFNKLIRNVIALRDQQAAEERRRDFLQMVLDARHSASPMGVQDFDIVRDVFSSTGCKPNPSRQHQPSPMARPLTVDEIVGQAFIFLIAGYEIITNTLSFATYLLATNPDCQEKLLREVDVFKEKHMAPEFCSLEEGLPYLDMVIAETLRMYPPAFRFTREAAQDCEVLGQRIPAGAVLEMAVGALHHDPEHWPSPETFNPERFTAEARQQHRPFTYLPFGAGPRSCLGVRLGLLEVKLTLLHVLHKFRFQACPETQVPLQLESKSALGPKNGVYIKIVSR

Thromboxane A2 receptor [2] = target: T2, Thromboxane A2 receptor (Homo sapiens, UniProt P21731); test: TXA2 receptor antagonism, measured by the displacement of [3H]SQ29,548 from the PGH-2/TXA-2 receptor on human platelets; type: functional
T2 sequence (P21731 whole entry): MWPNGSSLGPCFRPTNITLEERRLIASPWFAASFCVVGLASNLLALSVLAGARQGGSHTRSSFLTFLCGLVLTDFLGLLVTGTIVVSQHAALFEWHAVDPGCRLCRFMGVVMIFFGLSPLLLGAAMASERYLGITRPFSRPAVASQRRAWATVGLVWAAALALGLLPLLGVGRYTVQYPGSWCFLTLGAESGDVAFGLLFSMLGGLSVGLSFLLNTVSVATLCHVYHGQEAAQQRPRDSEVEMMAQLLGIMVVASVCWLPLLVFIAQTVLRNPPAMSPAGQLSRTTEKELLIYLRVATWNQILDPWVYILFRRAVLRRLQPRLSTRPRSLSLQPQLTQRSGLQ
Method in brief: (§1)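 Human gel-filtered platelets were used. Nonspecific binding was defined with U 46,619 at 30 µM final in place of the test compound. IC50 is the concentration giving 50% displacement of [³H]SQ 29,548.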

Homo sapiens [3] = species: Homo sapiens; test: Inhibition of collagen-induced platelet aggregation in human platelet rich plasma; type: functional
Method in brief: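 PRP and PPP were prepared from human blood by centrifugation at 1000 rpm and 4000 rpm respectively, each for 10 min at 10 °C. PRP was adjusted to […]. Collagen was 0.53 µg/mL final. Optical density of stirred PRP was recorded for 4 min, at least in duplicate. PRP and PPP set 0% and 100% light transmission. EC50 was taken from the concentration–inhibition curve.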

Homo sapiens [4] = species: Homo sapiens; test: In vitro inhibition of collagen-induced platelet aggregation in human platelet-rich plasma (PRP) at 291 uM; type: functional
Thromboxane A2 receptor [5] = target: T2, Thromboxane A2 receptor; test: TXA2 receptor antagonism, measured by the displacement of [3H]SQ-29548 from the PGH-2/TXA-2 receptor on human platelets; type: functional; method in brief: as §1
Homo sapiens [6] = species: Homo sapiens; test: In vitro inhibition of collagen-induced platelet aggregation in human platelet-rich plasma (PRP) at 278uM; type: functional

IC50 (Thromboxane-A synthase) [µM] | IC50 (Thromboxane A2 receptor [2]) [µM] | EC50 (Homo sapiens [3]) [µM] | Structure (SMILES) | further results
 |  |  | O=C(O)CCCO/N=C(\c1ccccc1)c1ncccn1 | inhibition at 273 µM (Homo sapiens [1]): 0%
> 100 | 25 | 255 | O=C(O)CCCCO/N=C(/c1ccccc1)c1ccncn1 | 
0.62 | 24 | 94 | O=C(O)CCCCO/N=C(/c1ccccc1)c1cnccn1 | 
> 10 | 25 | 236 | O=C(O)CCCCCO/N=C(/c1ccccc1)c1ccncn1 | 
 |  |  | O=C(O)CCCO/N=C(/c1ccccc1)c1ncccn1 | inhibition at 273 µM (Homo sapiens [1]): 0%
0.007 |  | 41 | O=C(O)CCCCO/N=C(/c1cccnc1)c1cccc(C(F)(F)F)c1 [RIDOGREL] | 
0.039 | 1.5 | 32 | O=C(O)CCCCO/N=C(/c1cncnc1)c1cccc(C(F)(F)F)c1 | 
> 10 | 1.1 | 25 | O=C(O)CCCCCO/N=C(\c1cccc(C(F)(F)F)c1)c1ccncn1 | 
> 10 | 5 | 112 | O=C(O)CCCCCO/N=C(\c1ccccc1)c1ccncn1 | 
 |  | 245 | O=C(O)CCCO/N=C(\c1ccccc1)c1ccnnc1 | 
 |  | 216 | O=C(O)CCCCCO/N=C(/c1ccccc1)c1cnccn1 | 
0.079 | 47 | 91 | O=C(O)CCCCO/N=C(\c1ccccc1)c1cnccn1 | 
 |  |  | O=C(O)CCCCCO/N=C(/c1ccccc1)c1ncccn1 | inhibition at 273 µM (Homo sapiens [1]): 0%
> 10 | 21 |  | O=C(O)CCCCCO/N=C(\c1ccnnc1)c1cccc(C(F)(F)F)c1 | inhibition at 291 µM (Homo sapiens [4]): 26%
6.63 | 1.8 | 30 | O=C(O)CCCCO/N=C(\c1ccnnc1)c1cccc(C(F)(F)F)c1 | 
> 100 | 30 | 274 | O=C(O)CCCCO/N=C(\c1ccccc1)c1ccncn1 | 
 |  |  | O=C(O)CCCO/N=C(/c1ccccc1)c1cnccn1 | inhibition at 273 µM (Homo sapiens [1]): 19%
> 100 |  |  | O=C(O)CCCCO/N=C(\c1ccccc1)c1ncccn1 | inhibition at 273 µM (Homo sapiens [1]): 0%
> 100 | 71 | 217 | O=C(O)CCCCO/N=C(/c1ccccc1)c1cccnn1 | 

IC50 (Thromboxane-A synthase) [µM] | IC50 (Thromboxane A2 receptor [2]) [µM] | EC50 (Homo sapiens [3]) [µM] | Structure (SMILES) | further results
0.573 | 7.2 | 191 | O=C(O)CCCCO/N=C(/c1ccccc1)c1cncnc1 | 
> 10 | 52 | 214 | O=C(O)CCCCO/N=C(/c1cccc(C(F)(F)F)c1)c1ncccn1 | 
> 100 |  |  | O=C(O)CCCCO/N=C(\c1ccccc1)c1cccnn1 | IC50 (Thromboxane A2 receptor [5]): 104 µM; inhibition at 278 µM (Homo sapiens [6]): 47%
6.1 | 0.36 | 12 | O=C(O)CCCCO/N=C(\c1cncnc1)c1cccc(C(F)(F)F)c1 | 
0.016 | 6 | 52 | O=C(O)CCCCO/N=C(/c1ccnnc1)c1cccc(C(F)(F)F)c1 | 
 |  | 251 | O=C(O)CCCCCO/N=C(\c1cccc(C(F)(F)F)c1)c1cnccn1 | 
> 10 | 99 | 272 | O=C(O)CCCCO/N=C(\c1cccc(C(F)(F)F)c1)c1ncccn1 | 
> 10 | 1.4 | 19 | O=C(O)CCCCO/N=C(\c1cccc(C(F)(F)F)c1)c1ccncn1 | 
> 10 | 7.7 | 81 | O=C(O)CCCCCO/N=C(/c1ccccc1)c1ccnnc1 | 
 |  | 241 | O=C(O)CCCCCO/N=C(\c1cccc(C(F)(F)F)c1)c1cccnn1 | 
0.26 | 33 | 227 | O=C(O)CCCCO/N=C(\c1ccccc1)c1ccnnc1 | 
2.9 | 1.5 | 65 | O=C(O)CCCCO/N=C(/c1cccc(C(F)(F)F)c1)c1cnccn1 | 
 |  | 204 | O=C(O)CCCCCO/N=C(/c1ccccc1)c1cccnn1 | 
 |  |  | O=C(O)CCCCCO/N=C(/c1cccc(C(F)(F)F)c1)c1cnccn1 | inhibition at 291 µM (Homo sapiens [4]): 47%
8.8 | 13 | 163 | O=C(O)CCCCO/N=C(/c1ccccc1)c1ccnnc1 | 
0.693 | 29 | 186 | O=C(O)CCCCCO/N=C(/c1ccnnc1)c1cccc(C(F)(F)F)c1 | 
> 100 | 2.5 | 71 | O=C(O)CCCCO/N=C(/c1cccc(C(F)(F)F)c1)c1ccncn1 | 
3.8 | 7.1 | 59 | O=C(O)CCCCCO/N=C(\c1ccccc1)c1ccnnc1 | 
 |  | 203 | O=C(O)CCCCCO/N=C(\c1ccccc1)c1cccnn1 | 

IC50 (Thromboxane-A synthase) [µM] | IC50 (Thromboxane A2 receptor [2]) [µM] | EC50 (Homo sapiens [3]) [µM] | Structure (SMILES) | further results
0.006 | 11 | 190 | O=C(O)CCCCO/N=C(\c1cccc(C(F)(F)F)c1)c1cnccn1 | 
0.075 | 20 |  | O=C(O)CCCCO/N=C(\c1ccccc1)c1cncnc1 | inhibition at 278 µM (Homo sapiens [6]): 40%
 |  | 184 | O=C(O)CCCCCO/N=C(/c1cccc(C(F)(F)F)c1)c1ccncn1 | 
> 10 |  |  | O=C(O)CCCCO/N=C(/c1ccccc1)c1ncccn1 | inhibition at 273 µM (Homo sapiens [1]): 0%
 |  |  | O=C(O)CCCO/N=C(/c1ccccc1)c1ccnnc1 | inhibition at 273 µM (Homo sapiens [1]): 21%
 |  |  | O=C(O)CCCO/N=C(\c1ccccc1)c1ccncn1 | inhibition at 273 µM (Homo sapiens [1]): 34%
> 100 | 10 | 78 | O=C(O)CCCCO/N=C(\c1cccc(C(F)(F)F)c1)c1cccnn1 | 
> 10 | 8.8 | 127 | O=C(O)CCCCCO/N=C(/c1ccccc1)c1cncnc1 | 
 |  | 291 | O=C(O)CCCCCO/N=C(\c1cccc(C(F)(F)F)c1)c1ncccn1 | 
 |  |  | O=C(O)CCCCCO/N=C(\c1ccccc1)c1ncccn1 | inhibition at 273 µM (Homo sapiens [1]): 0%
 |  |  | O=C(O)CCCO/N=C(\c1ccccc1)c1cccnn1 | inhibition at 273 µM (Homo sapiens [1]): 4%
 |  |  | O=C(O)CCCO/N=C(/c1ccccc1)c1ccncn1 | inhibition at 273 µM (Homo sapiens [1]): 38%
 |  |  | O=C(O)CCCO/N=C(\c1ccccc1)c1cnccn1 | inhibition at 273 µM (Homo sapiens [1]): 47%
 |  |  | O=C(O)CCCO/N=C(/c1ccccc1)c1cccnn1 | inhibition at 273 µM (Homo sapiens [1]): 2%
 |  |  | O=C(O)CCCO/N=C(/c1ccccc1)c1cncnc1 | inhibition at 273 µM (Homo sapiens [1]): 17%
 |  | 291 | O=C(O)CCCCCO/N=C(\c1cncnc1)c1cccc(C(F)(F)F)c1 | 
 |  | 131 | O=C(O)CCCCCO/N=C(\c1ccccc1)c1cnccn1 | 
 |  | 200 | O=C(O)CCCCCO/N=C(/c1cncnc1)c1cccc(C(F)(F)F)c1 | 
 |  |  | O=C(O)CCCO/N=C(\c1ccccc1)c1cncnc1 | inhibition at 273 µM (Homo sapiens [1]): 46%
